Columns and labels:
[1] = Concentration of compound required for 50% inhibition of aggregation of JY cell lines; format: functional, cell-based; conditions: Homo sapiens
[2] = target: T1, Intercellular adhesion molecule (ICAM-1), Integrin alpha-L/beta-2 (Homo sapiens, UniProt P05107+P20701); experiment: Dissociation constant against human Lymphocyte function associated antigen1 in LFA-1/ICAM-1 binding assay; format: protein-complex assay
Cell line [3] = experiment: cells; format: functional, cell-based; conditions: Homo sapiens, Blood
[4] = target: T1, Intercellular adhesion molecule (ICAM-1), Integrin alpha-L/beta-2; experiment: Dissociation constant for human Lymphocyte function associated antigen 1 in LFA-1/ICAM-1 binding assay; format: protein-complex assay
Mus musculus = species on record: Mus musculus; experiment: tissue or blood; format: functional, organism-based
[5] = Maximum plasma concentration present after 4 hours of administration of compound of at 30 mg/kg; format: ADME, organism-based, Homo sapiens; parameters: dose 30 mg/kg; conditions: read-out: Concentration
[6] = Concentration required for inhibition of aggregation of JY cell line; format: functional, cell-based; conditions: Homo sapiens
[7] = Maximum plasma concentration present after 4 hours of administration of compound of at 100 mg/kg; format: ADME, organism-based, Homo sapiens; parameters: dose 100 mg/kg; conditions: read-out: Concentration
Procedure, shortened: (§1)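 Mice in the SEB-induced IL-2 production experiment were dosed orally at 30 or 100 mg/kg. Plasma drug concentration was measured 4 h after dosing and reported in ng/mL.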

Cell line [8] = experiment: Concentration required for irreversible binding to human liver microsomes; format: functional
[9] = target: T1, Intercellular adhesion molecule (ICAM-1), Integrin alpha-L/beta-2; experiment: Dissociation constant for human Lymphocyte function-associated antigen-1 in LFA-1/ICAM-1 binding assay; format: protein-complex assay
[10] = Maximum plasma concentration present after 4 hours of administration of compound at 30 mg/kg; format: ADME, organism-based, Homo sapiens; parameters: dose 30 mg/kg; conditions: read-out: Concentration
[11] = Maximum plasma concentration present after 4 hours of administration of compound of concentration 100 mg/kg; format: ADME, organism-based, Homo sapiens; parameters: dose 100 mg/kg; conditions: read-out: Concentration; procedure, shortened: as §1
[12] = target: T1, Intercellular adhesion molecule (ICAM-1), Integrin alpha-L/beta-2; experiment: Dissociation constant for human Lymphocyte function associated antigen1 in LFA-1/ICAM-1 binding assay
[13] = Concentration required to inhibit aggregation of JY cells; format: functional, cell-based; conditions: Homo sapiens

T1 sequence (P20701 whole entry): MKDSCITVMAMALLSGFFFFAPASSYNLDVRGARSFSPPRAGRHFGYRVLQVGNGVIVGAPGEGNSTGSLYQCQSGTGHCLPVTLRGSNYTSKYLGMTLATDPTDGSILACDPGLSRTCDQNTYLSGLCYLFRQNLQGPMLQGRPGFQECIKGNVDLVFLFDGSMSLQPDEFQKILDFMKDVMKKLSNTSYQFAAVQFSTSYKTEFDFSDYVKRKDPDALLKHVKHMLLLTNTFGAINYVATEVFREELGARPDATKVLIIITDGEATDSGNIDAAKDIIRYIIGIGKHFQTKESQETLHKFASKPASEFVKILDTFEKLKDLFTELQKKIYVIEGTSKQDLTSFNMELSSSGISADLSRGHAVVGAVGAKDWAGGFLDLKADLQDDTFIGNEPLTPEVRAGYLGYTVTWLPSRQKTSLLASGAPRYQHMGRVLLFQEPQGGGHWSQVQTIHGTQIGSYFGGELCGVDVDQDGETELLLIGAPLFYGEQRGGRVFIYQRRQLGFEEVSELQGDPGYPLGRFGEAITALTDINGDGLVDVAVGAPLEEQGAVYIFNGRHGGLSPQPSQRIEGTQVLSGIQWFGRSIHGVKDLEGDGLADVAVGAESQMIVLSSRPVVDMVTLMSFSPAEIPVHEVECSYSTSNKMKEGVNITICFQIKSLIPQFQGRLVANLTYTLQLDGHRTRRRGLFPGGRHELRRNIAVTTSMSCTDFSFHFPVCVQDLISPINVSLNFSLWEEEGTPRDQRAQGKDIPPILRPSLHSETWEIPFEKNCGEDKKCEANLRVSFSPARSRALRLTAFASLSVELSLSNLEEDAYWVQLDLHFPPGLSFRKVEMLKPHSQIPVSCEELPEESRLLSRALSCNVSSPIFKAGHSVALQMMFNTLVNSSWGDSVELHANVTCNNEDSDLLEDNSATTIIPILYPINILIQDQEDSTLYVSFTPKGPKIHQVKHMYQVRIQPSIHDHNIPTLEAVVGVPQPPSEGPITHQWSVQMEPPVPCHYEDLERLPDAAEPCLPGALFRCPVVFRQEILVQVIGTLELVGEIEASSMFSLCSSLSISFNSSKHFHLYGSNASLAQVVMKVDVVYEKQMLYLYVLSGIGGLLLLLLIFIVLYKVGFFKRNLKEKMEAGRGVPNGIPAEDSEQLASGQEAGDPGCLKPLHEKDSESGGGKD
T1 sequence (P05362 whole entry, further chain): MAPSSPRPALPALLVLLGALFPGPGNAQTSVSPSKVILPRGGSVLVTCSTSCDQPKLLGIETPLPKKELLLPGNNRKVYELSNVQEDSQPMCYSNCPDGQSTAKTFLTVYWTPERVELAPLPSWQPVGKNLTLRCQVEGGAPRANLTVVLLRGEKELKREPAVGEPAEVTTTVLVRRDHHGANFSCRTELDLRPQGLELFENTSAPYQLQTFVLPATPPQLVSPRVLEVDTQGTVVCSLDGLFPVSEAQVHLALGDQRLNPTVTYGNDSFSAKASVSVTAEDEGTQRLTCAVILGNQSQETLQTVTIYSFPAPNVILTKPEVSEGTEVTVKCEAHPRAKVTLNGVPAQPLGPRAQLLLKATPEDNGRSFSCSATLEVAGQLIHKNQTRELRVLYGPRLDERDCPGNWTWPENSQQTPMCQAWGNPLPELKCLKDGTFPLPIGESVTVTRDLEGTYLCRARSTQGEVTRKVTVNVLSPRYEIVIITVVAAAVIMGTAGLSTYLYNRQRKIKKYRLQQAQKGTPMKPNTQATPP
T1 sequence (P05107 whole entry): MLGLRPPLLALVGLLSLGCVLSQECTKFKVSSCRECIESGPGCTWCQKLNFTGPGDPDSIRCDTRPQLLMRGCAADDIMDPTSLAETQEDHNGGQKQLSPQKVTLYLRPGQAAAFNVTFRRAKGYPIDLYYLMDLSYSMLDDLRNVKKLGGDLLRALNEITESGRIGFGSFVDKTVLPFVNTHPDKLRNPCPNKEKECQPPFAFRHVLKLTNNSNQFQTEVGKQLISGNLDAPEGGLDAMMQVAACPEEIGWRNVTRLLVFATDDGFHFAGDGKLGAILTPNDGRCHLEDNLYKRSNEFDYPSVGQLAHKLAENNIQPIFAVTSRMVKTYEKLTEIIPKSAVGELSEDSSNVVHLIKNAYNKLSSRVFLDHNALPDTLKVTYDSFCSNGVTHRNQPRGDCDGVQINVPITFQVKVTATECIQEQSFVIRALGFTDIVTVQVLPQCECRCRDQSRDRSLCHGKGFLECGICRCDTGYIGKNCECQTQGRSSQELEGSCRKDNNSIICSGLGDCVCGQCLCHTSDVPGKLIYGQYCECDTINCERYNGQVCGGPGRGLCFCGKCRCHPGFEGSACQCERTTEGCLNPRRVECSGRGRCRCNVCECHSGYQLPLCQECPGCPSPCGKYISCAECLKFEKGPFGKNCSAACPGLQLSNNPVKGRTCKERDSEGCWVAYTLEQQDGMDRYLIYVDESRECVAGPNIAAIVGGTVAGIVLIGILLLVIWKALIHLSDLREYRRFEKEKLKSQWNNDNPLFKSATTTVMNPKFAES

## C[C@@]1(Cc2ccc(Br)cc2)C(=O)N(c2cc(Cl)cc(Cl)c2)c2ncc(S(=O)(=O)N3CCC(=O)CC3)n21
[1]
  IC50: 250 nM
[2]
  Kd: 300 nM
Cell line [3]
  IC50: 5500 nM
[4]
  Kd: 10 nM
Mus musculus
  IC50: 5500 nM

## CC1(Cc2ccc(Br)cc2)C(=O)N(c2cc(Cl)cc(Cl)c2)c2nnnn21 (centres undefined)
[4]
  Kd: 110 nM

## CNCCCS(=O)(=O)c1cnc2n1[C@](C)(Cc1ccc(Br)cc1)C(=O)N2c1cc(Cl)cc(Cl)c1
[4]
  Kd: 150 nM

## CC1(Cc2ccc(Br)cc2)C(=O)N(c2cc(Cl)cc(Cl)c2)c2ncc(S(C)(=O)=O)n21 (centres undefined)
[4]
  Kd: 70 nM

## C[C@@]1(Cc2ccc(Br)cc2)C(=O)N(c2cc(Cl)cc(Cl)c2)c2ncc(S(=O)(=O)CCCCO)n21
[4]
  Kd: 10 nM

## C[C@@]1(Cc2ccc(Br)cc2)C(=O)N(c2cc(Cl)cc(Cl)c2)c2ncc(S(=O)(=O)N3CCCCC3)n21
[4]
  Kd: 50 nM

## COc1cnc2n1C(C)(Cc1ccc(Br)cc1)C(=O)N2c1cc(Cl)cc(Cl)c1 (centres undefined)
[4]
  Kd: 360 nM

## Cc1cnc2n1C(C)(Cc1ccc(Br)cc1)C(=O)N2c1cc(Cl)cc(Cl)c1 (centres undefined)
[4]
  Kd: 340 nM

## C[C@]1(Cc2ccc(Br)cc2)C(=O)N(c2cc(Cl)cc(Cl)c2)c2nccn21
[4]
  Kd: > 7000 nM

## CC1(Cc2ccc(Br)cc2)C(=O)N(c2cc(Cl)cc(Cl)c2)c2nc(I)cn21 (centres undefined)
[4]
  Kd: > 20000 nM

## CC1(Cc2ccc(Br)cc2)C(=O)N(c2cc(Cl)cc(Cl)c2)c2nncn21 (centres undefined)
[4]
  Kd: 40 nM

## CC1(Cc2ccc(Br)cc2)C(=O)N(c2cc(Cl)cc(Cl)c2)c2nc(S(C)(=O)=O)cn21 (centres undefined)
[4]
  Kd: 920 nM

## CC1(Cc2ccc(Br)cc2)C(=O)N(c2cc(Cl)cc(Cl)c2)c2nc(Br)cn21 (centres undefined)
[4]
  Kd: 630 nM

## CC1(Cc2ccc(Br)cc2)C(=O)N(c2cc(Cl)cc(Cl)c2)c2nc(C#N)cn21 (centres undefined)
[4]
  Kd: 280 nM

## CC(=O)OCCCCS(=O)(=O)c1cnc2n1[C@](C)(Cc1ccc(Br)cc1)C(=O)N2c1cc(Cl)cc(Cl)c1
[4]
  Kd: 30 nM

## CC(=O)OCCCS(=O)(=O)c1cnc2n1[C@](C)(Cc1ccc(Br)cc1)C(=O)N2c1cc(Cl)cc(Cl)c1
[1]
  IC50: 370 nM
[2]
  Kd: 40 nM
Cell line [3]
  IC50: 7000 nM
[4]
  Kd: 10 nM

## C[C@@]1(Cc2ccc(Br)cc2)C(=O)N(c2cc(Cl)cc(Cl)c2)c2ncc(S(=O)(=O)N3CCOCC3)n21
[4]
  Kd: 20 nM

## CC1(Cc2ccc(Br)cc2)C(=O)N(c2cc(Cl)cc(Cl)c2)c2ncc(I)n21 (centres undefined)
[4]
  Kd: 410 nM

## C[C@@]1(Cc2ccc(Br)cc2)C(=O)N(c2cc(Cl)cc(Cl)c2)c2nccn21
[5]
  Cmax: 25 ng/mL
[6]
  IC50: 1200 nM
[7]
  Cmax: 155 ng/mL
Cell line [8]
  Activity: 114 pM/min/ml
[4]
  Kd: 10 nM

## CC(=O)NCCCS(=O)(=O)c1cnc2n1[C@](C)(Cc1ccc(Br)cc1)C(=O)N2c1cc(Cl)cc(Cl)c1
[1]
  IC50: 350 nM
[2]
  Kd: 70 nM
Cell line [3]
  IC50: 9500 nM
[4]
  Kd: 30 nM
Mus musculus
  IC50: 9500 nM

## C[C@@]1(Cc2ccc(Br)cc2)C(=O)N(c2cc(Cl)cc(Cl)c2)c2ncc(S(=O)(=O)CCO)n21
[4]
  Kd: 40 nM

## C[C@@]1(Cc2ccc(Br)cc2)C(=O)N(c2cc(Cl)cc(Cl)c2)c2ncc(S(=O)(=O)N3CCNCC3)n21
[1]
  IC50: 380 nM
[2]
  Kd: 400 nM
Cell line [3]
  IC50: 27800 nM
[4]
  Kd: 50 nM
Mus musculus
  IC50: 27800 nM

## CC1(Cc2ccc(Br)cc2)C(=O)N(c2cc(Cl)cc(Cl)c2)c2ncc(C#N)n21 (centres undefined)
[4]
  Kd: 190 nM

## C[C@@]1(Cc2ccc(Br)cc2)C(=O)N(c2cc(Cl)cc(Cl)c2)c2ncc(S(=O)(=O)N3CCC(O)CC3)n21
[1]
  IC50: 30 nM
[2]
  Kd: 40 nM
Cell line [3]
  IC50: 4600 nM
[9]
  Kd: 9 nM
[4]
  Kd: 8 nM
Mus musculus
  IC50: 4600 nM

## CC1(Cc2ccc(Br)cc2)C(=O)N(c2cc(Cl)cc(Cl)c2)c2ncc(Br)n21 (centres undefined)
[4]
  Kd: 180 nM

## CC1(Cc2ccc(Br)cc2)C(=O)N(c2cc(Cl)cc(Cl)c2)c2nccn21 (racemic)
[4]
  Kd: 380 nM

## C[C@@]1(Cc2ccc(Br)cc2)C(=O)N(c2cc(Cl)cc(Cl)c2)c2ncc(S(C)(=O)=O)n21
[6]
  IC50: 260 nM
[10]
  Cmax: 2800 ng/mL
[11]
  Cmax: 14400 ng/mL
[4]
  Kd: 50 nM

## COCCCS(=O)(=O)c1cnc2n1[C@](C)(Cc1ccc(Br)cc1)C(=O)N2c1cc(Cl)cc(Cl)c1
[4]
  Kd: 20 nM

## C[C@@]1(Cc2ccc(Br)cc2)C(=O)N(c2cc(Cl)cc(Cl)c2)c2ncc(S(=O)(=O)CCCO)n21
[1]
  IC50: 90 nM
[2]
  Kd: 100 nM
Cell line [3]
  IC50: 10400 nM
[12]
  Kd: 10 nM
[4]
  Kd: 10 nM

## CN1C(=O)N(c2cc(Cl)cc(Cl)c2)C(=O)[C@@]1(C)Cc1ccc(Br)cc1
[13]
  IC50: 240 nM
Cell line [8]
  Activity: 141 pM/min/mg

## C[C@@]1(Cc2ccc(Br)cc2)C(=O)N(c2cc(Cl)cc(Cl)c2)c2ncc(S(=O)(=O)CCCN)n21
[4]
  Kd: 170 nM

## C[C@@]1(Cc2ccc(Br)cc2)C(=O)N(c2cc(Cl)cc(Cl)c2)c2ncc(S(=O)(=O)N3CCCC(O)C3)n21 (some centres undefined)
[4]
  Kd: 70 nM

Reference: ChEMBL document CHEMBL1138790, “Second-generation lymphocyte function-associated antigen-1 inhibitors: 1H-imidazo[1,2-alpha]imidazol-2-one derivatives” (J Med Chem, 2004)
